Results as given in ChEMBL document CHEMBL4038302, “Fibroblast Activation Protein α Activated Tripeptide Bufadienolide Antitumor Prodrug with Reduced Cardiotoxicity” (J Med Chem, 2017).
The source made the active and inactive calls. The calls are words filed in the database; no cut-off is given here.

Key:
[1] = Cytotoxicity in BMSC (unknown origin) assessed as cell viability at 1000 nmol/L after 72 hrs by MTT assay; format: cell-based; conditions: unidentified, 1 µM
[2] = tested on: MDA-MB-435; assay: Antiproliferative activity against wild type human MDA-MB-435 cells expressing FAP-alpha incubated for 48 hrs by MTT assay; format: functional, cell-based; conditions: MDA-MB-435, 48 h
How it was run: (§1)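 Cells grown in DMEM with 10% FBS and 1% penicillin-streptomycin at 37 °C, 5% CO2; 10% heat-inactivated FBS used during cytotoxicity testing to exclude serum FAP activity. Viability read by MTT; IC50 as mean ± SEM of at least three independent experiments. Transfected lines were made from MDA-MB-231 with human FAPα plasmid or empty pCMV6-Entry vector and checked by Western blot at 48 h.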

[3] = tested on: MCF7; assay: Antiproliferative activity against FAP-alpha deficient human MCF7 cells incubated for 48 hrs by MTT assay; format: functional, cell-based; conditions: MCF7, 48 h; how it was run: as §1
[4] = tested on: MDA-MB-231; assay: Antiproliferative activity against FAP-alpha deficient human MDA-MB-231 cells incubated for 48 hrs by MTT assay; format: functional, cell-based; conditions: MDA-MB-231, 48 h; how it was run: as §1
[5] = tested on: MDA-MB-231; assay: Antiproliferative activity against human MDA-MB-231 cells assessed as decrease in cell viability at 62.5 to 500 nmol/L after 72 hrs by MTT assay; format: functional, cell-based
[6] = tested on: MDA-MB-231; assay: Antiproliferative activity against human MDA-MB-231 cells transfected with pCMV6 incubated for 48 hrs by MTT assay; format: functional, cell-based; conditions: MDA-MB-231, 48 h; how it was run: as §1
[7] = tested on: MDA-MB-231; assay: Antiproliferative activity against human MDA-MB-231 cells transfected with human FAP-alpha incubated for 48 hrs by MTT assay; format: functional, cell-based; conditions: MDA-MB-231, 48 h; how it was run: as §1
[8] = tested on: [H][C@]12CC[C@@]3([H])[C@@]4(O)CC[C@H](c5ccc(=O)oc5)[C@@]4(C)C(=O)[C@@H](O)[C@]3([H])[C@@]1(C)CC[C@H](OC(=O)[C@H](C)NC(=O)[C@@H]1CCCN1C(=O)CNC(=O)OCc1ccccc1)C2; assay: (§2) Prodrug activation assessed as recombinant human FAP-alpha mediated (S)-((3S,5R,8R,9S,10S,11S,13R,14S,17R)-11,14-dihydroxy-10,13-dimethyl-12-oxo-17-(2-oxo-2H-pyran-5-yl)hexadecahydro-1H-cyclopenta[a]phenanthren-3-yl) 2-aminopropanoate formation by measuring concentration of test compound gives half-maximal activity after 90 mins by UPLC-MS/MS analysis
How it was run: (§3)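 Prodrug at 0.625–40 μmol/L incubated with rhFAPα at 0.45 μg/mL and internal standard in 0.2 mL PBS, pH 7.4, at 37 °C for 90 min. Quenched with MeCN and spun at 18 000g for 15 min; product measured by UPLC-MS/MS. S50 and Vmax fitted with an allosteric sigmoidal model; CLint = Vmax/S50. Three independent experiments.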

[9] = tested on: [H][C@]12CC[C@@]3([H])[C@@]4(O)CC[C@H](c5ccc(=O)oc5)[C@@]4(C)C(=O)[C@@H](O)[C@]3([H])[C@@]1(C)CC[C@H](OC(=O)[C@@H](NC(=O)[C@@H]1CCCN1C(=O)CNC(=O)OCc1ccccc1)C(C)C)C2; assay: as §2, with “2-amino-3-methylbutanoate” for “2-aminopropanoate”; how it was run: as §3
[10] = tested on: [H][C@]12CC[C@@]3([H])[C@@]4(O)CC[C@H](c5ccc(=O)oc5)[C@@]4(C)C(=O)[C@@H](O)[C@]3([H])[C@@]1(C)CC[C@H](OC(=O)[C@H](Cc1c[nH]c3ccccc13)NC(=O)[C@@H]1CCCN1C(=O)CNC(=O)OCc1ccccc1)C2; assay: as §2, with “2-amino-3-(1H-indol-3-yl)propanoate” for “2-aminopropanoate”; how it was run: as §3
[11] = tested on: [H][C@]12CC[C@@]3([H])[C@@]4(O)CC[C@H](c5ccc(=O)oc5)[C@@]4(C)C(=O)[C@@H](O)[C@]3([H])[C@@]1(C)CC[C@H](OC(=O)Cc1ccc(NC(=O)[C@@H]3CCCN3C(=O)CNC(=O)OCc3ccccc3)cc1)C2; assay: Prodrug activation assessed as recombinant human FAP-alpha mediated 5-((3S,5R,8R,9S,10S,11S,13R,14S,17R)-3-(2-(4-aminophenyl)acetyl)-11,14-dihydroxy-10,13-dimethyl-12-oxohexadecahydro-1H-cyclopenta[a]phenanthren-17-yl)-2H-pyran-2-one formation by measuring concentration of test compound gives half-maximal activity after 90 mins by UPLC-MS/MS analysis; how it was run: as §3
[12] = target: T1, Prolyl endopeptidase FAP (Homo sapiens, UniProt Q12884); assay: as §2, with “2-amino-3-methylbutanoate” for “2-aminopropanoate”, “[…]” for “concentration of test compound gives half-maximal activity”; conditions: 1.5 h; how it was run: as §3
T1 sequence (Q12884 whole entry): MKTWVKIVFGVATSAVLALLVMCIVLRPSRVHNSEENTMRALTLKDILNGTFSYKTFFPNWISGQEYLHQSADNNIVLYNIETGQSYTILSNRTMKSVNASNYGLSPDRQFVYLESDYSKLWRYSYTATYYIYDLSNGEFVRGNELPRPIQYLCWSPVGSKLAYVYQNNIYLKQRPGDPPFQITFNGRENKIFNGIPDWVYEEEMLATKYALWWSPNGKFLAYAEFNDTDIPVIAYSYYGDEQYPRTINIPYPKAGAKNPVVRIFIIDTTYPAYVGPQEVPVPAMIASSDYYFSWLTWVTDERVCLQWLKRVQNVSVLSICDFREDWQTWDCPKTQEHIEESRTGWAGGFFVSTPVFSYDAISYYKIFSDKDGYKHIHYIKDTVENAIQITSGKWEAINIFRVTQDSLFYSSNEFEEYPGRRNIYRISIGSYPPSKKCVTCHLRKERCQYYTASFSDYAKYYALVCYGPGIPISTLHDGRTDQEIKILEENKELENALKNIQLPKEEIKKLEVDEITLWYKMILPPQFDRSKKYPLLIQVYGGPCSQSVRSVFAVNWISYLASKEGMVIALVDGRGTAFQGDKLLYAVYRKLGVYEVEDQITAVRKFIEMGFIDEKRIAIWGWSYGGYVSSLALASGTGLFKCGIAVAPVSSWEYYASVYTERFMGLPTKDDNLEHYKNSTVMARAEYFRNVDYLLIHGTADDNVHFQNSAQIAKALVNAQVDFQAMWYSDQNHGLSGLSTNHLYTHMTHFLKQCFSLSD

For `C[C@]12CC[C@H](OC(=O)[C@@H](N)Cc3c[nH]c4ccccc34)C[C@H]1CC[C@@H]1[C@@H]2[C@H](O)C(=O)[C@]2(C)[C@@H](c3ccc(=O)oc3)CC[C@]12O`, the Activity [1] was “Non-Toxic”, the IC50 [2] was 10 nM and the IC50 [3] was 1.06 nM. For the same compound, the IC50 [4] was 4.81 nM, the Activity [5] was “Active” and the IC50 [6] was 5.19 nM. The IC50 [7] was 7.19 nM.
Work on Prolyl endopeptidase FAP (Homo sapiens) yielded a K0.5 [8] of 21.3 µM, a Vmax [8] of 0.494 µmol/min/mg and a K0.5 [9] of 34.5 µM. It also gave a Vmax [9] of 0.044 µmol/min/mg, a K0.5 [10] of 10.4 µM and a Vmax [10] of 0.682 µmol/min/mg. The K0.5 [11] was 3.68 µM and the Vmax [11] was 0.026 µmol/min/mg.
Work on `CC(C)[C@H](NC(=O)[C@@H]1CCCN1C(=O)CNC(=O)OCc1ccccc1)C(=O)O[C@H]1CC[C@@]2(C)[C@H](CC[C@@H]3[C@@H]2[C@H](O)C(=O)[C@]2(C)[C@@H](c4ccc(=O)oc4)CC[C@]32O)C1` yielded a CL [12] of 1270 µL/min/mg.
